According to PubChem BioAssay AID489000 (The Scripps Research Institute Molecular Screening Center, 2010):
Active and inactive are the calls of the source.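 How the source made its calls: active means IC50 for blocking EBNA-1 binding to its DNA probe at or below 10 µM; inactive means the rest.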

Biological target: Epstein-Barr virus nuclear antigen 1 (EBNA-1) DNA-binding domain
Test: blockers of EBV EBNA-1 DNA binding, IC50 – biochemical, fluorescence polarization, dose response, powder samples, late-stage follow-up (AID 489000)
Settings: Recombinant EBNA-1 DBD, Cy5-DNA fluorescence polarization
Procedure, shortened: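 Assay system: E. coli-expressed EBNA-1 DBD protein. Medium: Tris pH 7.4 buffer with 200 mM NaCl, DTT, BSA. Schedule: Protein-probe preincubation 30 min, compound exposure 1 h, room temperature. Measured by: fluorescence polarization, 620 nm excitation, 688 nm emission. Measure: percent inhibition between controls, IC50 from four-parameter sigmoidal fit.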

Row | Compound | IC50
1 | Cc1cccc(C(=O)Nc2nc3ccc(S(C)(=O)=O)cc3s2)c1 | inactive
2 | Cc1cc(C(=O)CSc2nnnn2C2CC2)c(C)n1CC1CCCO1 (centres undefined) | inactive
3 | CS(=O)(=O)c1ccc2nc(NC(=O)c3ccccc3F)sc2c1 | > 148 µM (inactive)
4 | Cc1ccc(C(=O)Nc2nc3cc(Br)ccc3s2)cc1C | > 148 µM (inactive)
5 | COc1cccc(C(=O)Nc2nc3ccc(S(C)(=O)=O)cc3s2)c1 | inactive
6 | Cc1ccc(C(=O)Nc2nc3cc(F)ccc3s2)cc1C | > 148 µM (inactive)
7 | COCCn1c(C)cc(C(=O)CSc2nnnn2-c2ccccc2)c1C | > 148 µM (inactive)
8 | Cc1ccccc1-n1nnnc1SCC(=O)c1cc(C)n(CC2CCCO2)c1C (centres undefined) | > 148 µM (inactive)
9 | CCn1c(C)cc(C(=O)CSc2nnnn2-c2ccccc2)c1C | > 148 µM (inactive)
10 | Cc1cccc(-n2nnnc2SCC(=O)c2cc(C)n(CC3CCCO3)c2C)c1 (centres undefined) | > 148 µM (inactive)
11 | Cc1cc(C(=O)CSc2nnnn2-c2ccccc2)c(C)n1C | inactive
12 | COc1ccc(C(=O)Nc2nc3ccc(S(C)(=O)=O)cc3s2)cc1 | inactive
13 | COc1ccc(-n2nnnc2SCC(=O)c2cc(C)n(CC3CCCO3)c2C)cc1 (centres undefined) | > 16.4 µM (inactive)
14 | COc1ccccc1C(=O)Nc1nc2ccc(S(C)(=O)=O)cc2s1 | > 148 µM (inactive)
15 | COc1ccc2nc(NC(=O)c3ccc(C)c(C)c3)sc2c1 | > 148 µM (inactive)
16 | CS(=O)(=O)c1ccc2nc(NC(=O)c3cccc(Cl)c3)sc2c1 | > 148 µM (inactive)
17 | CS(=O)(=O)c1ccc2nc(NC(=O)c3ccc(Cl)cc3)sc2c1 | inactive
18 | Cc1cc(C(=O)CSc2nnnn2-c2cccc(F)c2)c(C)n1CC1CCCO1 (centres undefined) | > 148 µM (inactive)
19 | Cc1cc(C(=O)CSc2nnnn2-c2ccccc2)c(C)n1Cc1cccs1 | > 148 µM (inactive)
20 | Cc1ccccc1C(=O)Nc1nc2ccc(S(C)(=O)=O)cc2s1 | > 148 µM (inactive)
21 | COc1ccc2sc(NC(=O)c3ccc(C)c(C)c3)nc2c1 | > 148 µM (inactive)
22 | Cc1ccc(C(=O)Nc2nc3ccc(S(C)(=O)=O)cc3s2)cc1 | > 148 µM (inactive)
23 | Cc1cc(C(=O)CSc2nnnn2C)c(C)n1CC1CCCO1 (centres undefined) | > 148 µM (inactive)
24 | CS(=O)(=O)c1ccc2nc(NC(=O)c3cccc(F)c3)sc2c1 | > 148 µM (inactive)
25 | COc1cccc2sc(NC(=O)c3ccc(C)c(C)c3)nc12 | > 148 µM (inactive)
26 | CS(=O)(=O)c1ccc2nc(NC(=O)c3ccccc3Cl)sc2c1 | > 148 µM (inactive)
27 | O=C(CSc1nnnn1-c1ccccc1)c1ccn(CC2CCCO2)c1 (centres undefined) | > 148 µM (inactive)
28 | Cc1ccc(C(=O)Nc2nc3ccc(Br)cc3s2)cc1C | > 148 µM (inactive)
29 | Cc1cc(C(=O)CSc2nnnn2-c2ccc(Cl)cc2)c(C)n1CC1CCCO1 (centres undefined) | > 148 µM (inactive)
